Assay results gathered from unrelated publications.
Each line is one published result; the experiments were not run side by side.
Effect on: cell growth or viability

| Structure (SMILES) | cell line | technique | tested at | time | quantity | result |
| --- | --- | --- | --- | --- | --- | --- |
| C=C1C(=O)O[C@H]2[C@H]1CC/C(C)=C/CC[C@@]1(C)O[C@@H]21 | THP-1 | ATP luminescence | – | 17 h | IC50 | 8.89 µM |
| C/C=C(/C)C(=O)O[C@@H]1[C@H](OC(C)=O)c2c(ccc3ccc(=O)oc23)OC1(C)C | HEp-2 | WST-1 | – | – | IC50 | 53.5 µM |
| C=C(C)[C@@H]1CC[C@]2(C(=O)O)CC[C@]3(C)[C@H](CC[C@@H]4[C@@]5(C)CC[C@H](O)C(C)(C)[C@@H]5CC[C@]43C)[C@@H]12 | WS1 | – | – | 48 h | IC50 | 36 µM |
| COc1cccc2c1C(=O)c1c(O)c3c(c(O)c1C2=O)C[C@@](O)(C(=O)CO)C[C@@H]3O[C@H]1C[C@H](N)[C@H](O)[C@H](C)O1 | MCF7 | MTT | 25 µM | 48 h | viability | 16% |
| C=C(C)[C@H](CCC(C)(C)O)Cc1c(O)cc(OC)c2c1O[C@H](c1ccc(O)cc1O)CC2=O | MCF7 | MTT | – | 48 h | IC50 | > 100 µM |
| O=[N+]([O-])c1ccc(-c2nc3cc(F)ccc3[nH]2)o1 | HEp-2 | resazurin | – | 72 h | CC50 | 3.1 µM |
| O=c1oc2c(O)c(O)cc3c(=O)oc4c(O)c(O)cc1c4c23 | TZM-bl | MTT | – | 48 h | CC50 | 469 µg/mL |
| COC(=O)[C@]1(O)C[C@@H](O)[C@@H](O)[C@H](OC(=O)/C=C/c2ccc(O)c(O)c2)C1 | HEp-2 | WST-1 | – | – | IC50 | 21.2 µM |
| C=C(C)[C@H](CC=C(C)C)Cc1c(O)cc(O)c2c1O[C@H](c1ccc(O)cc1O)CC2=O | MCF7 | MTT | – | 48 h | IC50 | 19.2 µM |
| CC(=O)OC1c2c(ccc3ccc(=O)oc23)OC(C)(C)C1OC(=O)C(C)(O)C(C)O (stereo not drawn) | HEp-2 | WST-1 | – | – | IC50 | 11.3 µM |
| Cc1nc(C(CN)NC(=O)C(=O)Nc2ccc3c(c2)OCO3)sc1CO (stereo not drawn) | TZM-bl | MTS | – | 72 h | CC50 | ≥ 750 µM |
| CC(=O)O[C@@H]1c2c(ccc3ccc(=O)oc23)OC(C)(C)[C@@H]1OC(=O)C1(C)OC1C (stereo partly drawn) | MCF7 | WST-1 | – | – | IC50 | 25.1 µM |
| O=[N+]([O-])c1ccc(-c2nc3cc(Cl)ccc3[nH]2)o1 | HEp-2 | resazurin | – | 72 h | CC50 | 5 µM |
| C[C@@H]1[C@H](O)[C@@H](C)/C=C/C=C/C=C/C=C/C=C/C=C/C=C/[C@H](O[C@@H]2O[C@H](C)[C@@H](O)[C@H](N)[C@@H]2O)C[C@@H]2O[C@](O)(C[C@@H](O)C[C@@H](O)[C@H](O)CC[C@@H](O)C[C@@H](O)CC(=O)O[C@H]1C)C[C@H](O)[C@H]2C(=O)O | THP-1 | MTT | – | 72 h | CC50 | 3.6 µM |
| C/C(=C\C(=O)OCCCCCCCCC(=O)O)C[C@@H]1OC[C@H](C[C@@H]2O[C@H]2[C@@H](C)[C@H](C)O)[C@@H](O)[C@H]1O | TZM-bl | – | – | – | CC50 | > 100 µM |
